Experimental data reported in ChEMBL document CHEMBL1135544, “Design, synthesis, and biological activity of hybrid compounds between uramustine and DNA minor groove binder distamycin A” (J Med Chem, 2002).

Test system: K562
Experiment: In vitro antitumor activity against human chronic myeloid leukemia K562 cell line
Type: functional, cell-based
Summary of the method: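 K562 cells grown in RPMI 1640 with 10% fetal calf serum and 2 mM glutamine at 37 °C, 5% CO2. Exposed to drug for 1 h at 37 °C in the dark, then centrifuged and washed. Seeded at 10⁴ cells/well, 8 wells per sample, and cultured 4 days. MTT read at 550 nm. IC50 is the dose giving 50% of control OD, mean of at least three experiments.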

SMILES | IC50 [µM]
O=C(O)CCCCCCn1cc(N(CCCl)CCCl)c(=O)[nH]c1=O | > 100
O=C(O)CCCCCn1cc(N(CCCl)CCCl)c(=O)[nH]c1=O | > 100
O=C(O)CCCCn1cc(N(CCCl)CCCl)c(=O)[nH]c1=O | > 100
Cn1cc(NC(=O)c2cc(NC(=O)c3cc(NC=O)cn3C)cn2C)cc1C(=O)NCCC(=N)N | > 100
O=C(O)CCCn1cc(N(CCCl)CCCl)c(=O)[nH]c1=O | > 100
Cn1cc(NC(=O)c2cc(NC(=O)c3cc(NC(=O)CCCCn4cc(N(CCCl)CCCl)c(=O)[nH]c4=O)cn3C)cn2C)cc1C(=O)NCCC(=N)N | 0.11
Cn1cc(NC(=O)c2cc(NC(=O)c3cc(NC(=O)Cn4cc(N(CCCl)CCCl)c(=O)[nH]c4=O)cn3C)cn2C)cc1C(=O)NCCC(=N)N | 4.06
Cn1cc(NC(=O)c2cc(NC(=O)c3cc(NC(=O)CCn4cc(N(CCCl)CCCl)c(=O)[nH]c4=O)cn3C)cn2C)cc1C(=O)NCCC(=N)N | 2.54
Cn1cc(NC(=O)c2cc(NC(=O)c3cc(NC(=O)CCCn4cc(N(CCCl)CCCl)c(=O)[nH]c4=O)cn3C)cn2C)cc1C(=O)NCCC(=N)N | 7.26
Cn1cc(NC(=O)c2cc(NC(=O)c3cc(NC(=O)CCCCCn4cc(N(CCCl)CCCl)c(=O)[nH]c4=O)cn3C)cn2C)cc1C(=O)NCCC(=N)N | 0.14
Cn1cc(NC(=O)c2cc(NC(=O)c3cc(NC(=O)CCCCCCn4cc(N(CCCl)CCCl)c(=O)[nH]c4=O)cn3C)cn2C)cc1C(=O)NCCC(=N)N | 0.07
Oc1ncc(N(CCCl)CCCl)c(O)n1 [URACIL MUSTARD] | 5.1
